Results: paper PMC3788622 (Journal of Medicinal Chemistry, 2013)
“Also recorded” adds a separate entry of the source.

Key:
male C57BL/6J mice [1] = test: Serum markers of liver and kidney damage after multiple subcutaneous injections; assay type: in vivo, mouse; details: 1 mg/kg sc every 3 days, three injections
Method in brief: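 Male C57BL/6J mice, 8 weeks old, were dosed in groups of three with 1 mg/kg sc every 3 days for three injections and sacrificed 2 days after the last. Weight was recorded on injection days and at the end point. Retro-orbital blood was spun at 6000 rpm for 5 min. Serum ALT, AST, total bilirubin, BUN and creatinine were assayed blinded.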

male C57BL/6J mice [2] = test: Histopathology after single subcutaneous injection; assay type: in vivo, mouse; details: for Organ toxicity by histopathology, overall: single sc dose, any dose level tested (1, 3, 10 mg/kg)
Method in brief: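 After the single sc dose (1, 3 or 10 mg/kg, 25% DMSO/saline, 9-day observation), two representative mice per group were fixed in 10% formalin. A veterinary pathologist examined cecum, duodenum, heart, ileum, kidney, liver, lung, pancreas, spleen and stomach, blinded to animal identity.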

male C57BL/6J mice [3] = test: Serum markers of liver and kidney damage after single subcutaneous injection; assay type: in vivo, mouse; details: single sc dose 1, 3, 10 mg/kg; dose stated in the value
Method in brief: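 All mice from the single sc dose groups (1, 3, 10 mg/kg in 25% DMSO/saline, n = 4, 9-day observation) were bled retro-orbitally. Serum was obtained by centrifugation at 6000 rpm for 5 min. ALT, AST, total bilirubin, BUN and creatinine were measured externally, blinded to animal identity.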

male C57BL/6J mice [4] = test: Histopathology after multiple subcutaneous injections; assay type: in vivo, mouse
male C57BL/6J mice [5] = test: Escalating single dose subcutaneous injections: animal weight and behavior; assay type: in vivo, mouse; details: for Weight loss: single sc injection at 1, 3, and 10 mg/kg, observed 9 days
Method in brief: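 Male C57BL/6J mice, 8 weeks old, were acclimatised 3 days after arrival. Groups of four received one sc dose of 1, 3 or 10 mg/kg in up to 200 μL 25% DMSO/saline. Doses were set by UV/vis using ε 69 500 M–1·cm–1 near 315 nm. Mice were weighed daily for 9 days, then sacrificed. Humane end point was visible duress or weight loss over 15% of starting weight.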

male C57BL/6J mice [6] = test: Hematological analysis of wild-type mice after six injections; assay type: in vivo, mouse; details: six injections sc 1 mg/kg, before treatment vs at sacrifice
Method in brief: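 Five healthy male C57BL/6J mice were bled retro-orbitally into K2EDTA tubes for baseline haematology and allowed 1 week to recover. They then received test compound 1 mg/kg sc in 20% DMSO/normal saline every 3 days for six injections. They were bled again 2 days after the final injection and euthanised. Serum and haematology samples were prepared separately; serum ALT, AST, total bilirubin, BUN and creatinine were measured. Data are the mean of five animals ± std.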

p21, IGFBP3, and GADD45A = test: Quantitative RT-PCR of p53 responsive genes; assay type: cell-based; details: LNCaP cells, 1, 3, 10 μM, 72 h
Method in brief: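 LNCaP cells were seeded at 50 000 per well, left to adhere 36–48 h, and treated with 1, 3 or 10 μM test compound for 72 h. Total RNA was extracted on columns and reverse transcribed. p21, IGFBP3 and GADD45A were quantified by SYBR Green real-time PCR relative to β-glucuronidase, in biological replicates.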

LNCaP cells = test: Alkaline comet assay; assay type: cell-based; details: 10 μM, 48 h
Method in brief: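 LNCaP cells were seeded at 100 000 per well and left to adhere 36–48 h. They were then exposed to 10 μM test compound for 48 h, with 5 μM doxorubicin for 4 h as the comparator. DNA damage was assessed with a commercial comet kit after gentle harvest in PBS. Slides were imaged by confocal microscopy at 10×, and more than 100 comets were scored per condition as percentage of DNA in the tail.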

p53 = p53 protein ELISA; assay type: cell-based; details: LNCaP cells
Method in brief: (§1)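 LNCaP cells were treated with 10 μM test compound for 72 h. Controls were DMSO vehicle and 1 μM doxorubicin for 24 h. RPB1 was measured with an RPB1-specific ELISA kit and total p53 with a pan-p53 ELISA kit, each following the kit instructions, in biological triplicates.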

RPB1 = RPB1 protein ELISA; assay type: cell-based; details: LNCaP cells
Method in brief: as §1

[7] = Liver microsomal stability; assay type: in vitro ADME; details: 1 mg/mL mouse liver microsomes, 37 °C, 60 min, with and without NADPH
Method in brief: (§2)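 Test compound was incubated with 1 mg/mL human or mouse liver microsomes at 37 °C in 100 mM KH2PO4, 3 mM MgCl2, pH 7.4, with or without 2 mM NADPH. After 60 min, ice-cold methanol was added, samples sat on ice for 10 min or more, then were diluted with water and centrifuged. Analysis was by LC/MS/MS as percent remaining versus time zero, in duplicate.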

[8] = Liver microsomal stability; assay type: in vitro ADME; details: 1 mg/mL human liver microsomes, 37 °C, 60 min, with and without NADPH
Method in brief: as §2

[9] = Serum levels after subcutaneous injection; assay type: in vivo, mouse; details: male C57BL/6J mice, 10 mg/kg sc
[10] = system: liver tissue of male C57BL/6J mice; test: Liver uptake of fluorescein-polyamide conjugates; assay type: in vivo, mouse; details: 50 nmol (∼3 mg/kg), sacrificed 24 h later
[11] = 1 mg/kg sc every 3 days, three injections
[12] = single sc dose 3 mg/kg, 3 mg/kg

SMILES: CN(CCCNC(=O)c1cccc(C(=O)O)c1)CCCNC(=O)c1cc(NC(=O)c2cc(NC(=O)c3cc(NC(=O)c4nc(NC(=O)C[C@@H](N)CNC(=O)c5cc(NC(=O)c6cc(NC(=O)c7cc(NC(=O)c8nccn8C)cn7C)cn6C)cn5C)cn4C)cn3C)cn2C)cn1C [Polyamide 2, ImPyPyPy-3-(R)^H2Nγ-ImPyPyPy∼NHMe∼IPA]
- Alteration of liver and kidney serum markers (in words) (male C57BL/6J mice [1]): elevated AST and ALT
- Kidney lesions by histopathology (in words) (male C57BL/6J mice [2]; single sc dose 3 mg/kg): Moderate atypical tubular regeneration (karyomegaly, tubular attenuation, mitotic figures) and/or tubular epithelial necrosis and apoptosis
- Liver lesions by histopathology (in words) (male C57BL/6J mice [2]; single sc dose 3 mg/kg): Mild hepatocellular necrosis and apoptosis
- Liver lesions by histopathology (in words) (male C57BL/6J mice [2]; single sc dose 10 mg/kg): diffuse hepatocellular necrosis and apoptosis
- Spleen lesions by histopathology (in words) (male C57BL/6J mice [2]; single sc dose 10 mg/kg): Mild lymphoid apoptosis in the white pulp of the spleen
- Elevation of serum markers of liver and kidney damage (in words) (male C57BL/6J mice [3]): severe elevation of AST, ALT, and total bilirubin at 10 mg/kg and to a lesser extent at 3 mg/kg; also recorded: elevated BUN at 10 mg/kg
- Kidney lesions by histopathology (in words) (male C57BL/6J mice [4]; [11]): mild variable tubular attenuation, karyomegaly, and epithelial necrosis and apoptosis
- Liver lesions by histopathology (in words) (male C57BL/6J mice [4]; [11]): mild multifocal hepatocellular necrosis and apoptosis
- Weight loss (male C57BL/6J mice [5]): significant weight loss only at 10 mg/kg

SMILES: CC(=O)N[C@H](CCNC(=O)c1cc(NC(=O)c2cc(NC(=O)c3cc(NC(=O)c4nccn4C)cn3C)cn2C)cn1C)C(=O)Nc1cn(C)c(C(=O)Nc2cc(C(=O)Nc3cc(C(=O)Nc4cc(C(=O)NCCCN(C)CCCNC(=O)c5cccc(C(=O)O)c5)n(C)c4)n(C)c3)n(C)c2)n1 [Polyamide 3, ImPyPyPy-2-(R)^AcHNγ-ImPyPyPy∼NHMe∼IPA]
- Hematologic changes (in words) (male C57BL/6J mice [6]): No significant hematologic changes
- Transcripts of p53 responsive genes p21, IGFBP3, and GADD45A (p21, IGFBP3, and GADD45A): induced by 3 in a dose-dependent fashion; also recorded: increased
- DNA damage (genomic fragmentation) by comet assay (LNCaP cells): no increase in genomic fragmentation; also recorded: did not result in increased DNA damage
- Alteration of liver and kidney serum markers (in words) (male C57BL/6J mice [1]): no histopathologic lesions consistent with toxicity or alterations in liver and kidney serum markers
- Cellular level of p53 protein (p53; 10 μM, 72 h): increased
- RPB1 protein level (RPB1; 10 μM, 72 h): reduced RPB1 levels
- Organ toxicity by histopathology, overall (male C57BL/6J mice [2]): no detectable toxicity
- Elevation of serum markers of liver and kidney damage (in words) (male C57BL/6J mice [3]): no elevation of these markers at the dose levels tested
- Histopathologic lesions, overall (male C57BL/6J mice [4]; [11]): no histopathologic lesions consistent with toxicity

SMILES: CC(=O)N[C@@H](CNC(=O)c1cc(NC(=O)c2cc(NC(=O)c3cc(NC(=O)c4nccn4C)cn3C)cn2C)cn1C)CC(=O)Nc1cn(C)c(C(=O)Nc2cc(C(=O)Nc3cc(C(=O)Nc4cc(C(=O)NCCCN(C)CCCNC(=O)c5cccc(C(=O)O)c5)n(C)c4)n(C)c3)n(C)c2)n1 [Polyamide 4, ImPyPyPy-3-(R)^AcHNγ-ImPyPyPy∼NHMe∼IPA]
- Percent intact after 1 h incubation [7]: less than 5%
- Kidney lesions by histopathology (in words) (male C57BL/6J mice [2]; single sc dose 1 mg/kg): Milder tubular regeneration and karyomegaly
- Liver lesions by histopathology (in words) (male C57BL/6J mice [2]; single sc dose 1 mg/kg): Mild hepatocellular necrosis and apoptosis
- Spleen lesions by histopathology (in words) (male C57BL/6J mice [2]; single sc dose 3 mg/kg): Mild lymphoid apoptosis in the white pulp of the spleen
- Kidney lesions by histopathology (in words) (male C57BL/6J mice [2]; [12]): Moderate atypical tubular regeneration (karyomegaly, tubular attenuation, mitotic figures) and/or tubular epithelial necrosis and apoptosis
- Liver lesions by histopathology (in words) (male C57BL/6J mice [2]; [12]): multifocal bridging hepatocellular necrosis and apoptosis
- Kidney lesions by histopathology (in words) (male C57BL/6J mice [2]; single sc dose 10 mg/kg): Moderate atypical tubular regeneration (karyomegaly, tubular attenuation, mitotic figures) and/or tubular epithelial necrosis and apoptosis
- Liver lesions by histopathology (in words) (male C57BL/6J mice [2]; single sc dose 10 mg/kg): multifocal bridging hepatocellular necrosis and apoptosis
- Spleen lesions by histopathology (in words) (male C57BL/6J mice [2]; single sc dose 10 mg/kg): Mild lymphoid apoptosis in the white pulp of the spleen
- Elevation of serum markers of liver and kidney damage (in words) (male C57BL/6J mice [3]): marked and severe elevations of AST, ALT, and total bilirubin at both 3 and 10 mg/kg; also recorded: significantly elevated creatinine and BUN at 10 mg/kg and elevated BUN at 3 mg/kg
- Kidney lesions by histopathology (in words) (male C57BL/6J mice [4]; 1 mg/kg sc, two injections): hyaline droplet accumulation
- Liver lesions by histopathology (in words) (male C57BL/6J mice [4]; 1 mg/kg sc, two injections): marked hepatocellular necrosis and apoptosis
- Behavior and appearance (male C57BL/6J mice [5]; single sc injection, 3 mg/kg): hunched posture, loss of mobility, and acute morbidity
- Behavior and appearance (male C57BL/6J mice [5]; single sc injection, 10 mg/kg): hunched posture, loss of mobility, and acute morbidity
- Dose tolerated (only tolerated at) (male C57BL/6J mice [5]; single sc injection, 1, 3, 10 mg/kg tested): 1 mg/kg
- Percent intact after 1 h incubation [8]: less than 5%

SMILES: Cn1cc2cc1C(=O)NCCCC(=O)Nc1cn(C)c(n1)C(=O)Nc1cc(n(C)c1)C(=O)Nc1cc(n(C)c1)C(=O)Nc1cc(n(C)c1)C(=O)NCC[C@@H](N)C(=O)Nc1cn(C)c(n1)C(=O)Nc1cc(n(C)c1)C(=O)Nc1cc(n(C)c1)C(=O)N2 [Polyamide 5]
- Serum bioavailability after subcutaneous injection [9]: bioavailable
- Organ toxicity by histopathology, overall (male C57BL/6J mice [2]): did affect the kidney and liver
- Elevation of serum markers of liver and kidney damage (in words) (male C57BL/6J mice [3]): caused levels of ALT and AST to increase in a dose-dependent manner
- Weight loss (male C57BL/6J mice [5]): did not cause significant weight loss; also recorded: less effect on animal weight than 1

SMILES: CC(=O)N[C@H](CCNC(=O)c1cc(NC(=O)c2cc(NC(=O)c3cc(NC(=O)c4nccn4C)cn3C)cn2C)cn1C)C(=O)Nc1cn(C)c(C(=O)Nc2cc(C(=O)Nc3cc(C(=O)Nc4cc(C(=O)NCCCN(C)CCCNC(=S)Nc5ccc(-c6c7ccc(=O)cc-7oc7cc(O)ccc67)c(C(=O)O)c5)n(C)c4)n(C)c3)n(C)c2)n1 [Polyamide 8]
- Nuclear fluorescence in liver sections [10]: less nuclear fluorescence in liver sections than the other FITC–polyamide conjugates

SMILES: CC(=O)N[C@@H](CNC(=O)c1cc(NC(=O)c2cc(NC(=O)c3cc(NC(=O)c4nccn4C)cn3C)cn2C)cn1C)CC(=O)Nc1cn(C)c(C(=O)Nc2cc(C(=O)Nc3cc(C(=O)Nc4cc(C(=O)NCCCN(C)CCCNC(=S)Nc5ccc(-c6c7ccc(=O)cc-7oc7cc(O)ccc67)c(C(=O)O)c5)n(C)c4)n(C)c3)n(C)c2)n1 [Polyamide 9]
- Nuclear fluorescence in liver sections [10]: the most intense nuclear fluorescence in liver sections

SMILES: COc1cccc2c1C(=O)c1c(O)c3c(c(O)c1C2=O)C[C@@](O)(C(=O)CO)C[C@@H]3O[C@H]1C[C@H](N)[C@H](O)[C@H](C)O1 [doxorubicin, reference compound]
- Cellular level of p53 protein (p53; 1 μM, 24 h): increases
- RPB1 protein level (RPB1; 1 μM, 24 h): decreases
